Vif imaging: blocks HIV Vif function | HEK293T cells, Vif self-association by quenched fluorescence, imaging, 24 h | inhibition, % at 7.49 µM | actives 0.35% (n = 340,000); in the data active = inhibition above about 50%, passing the limit was not always enough
PKA-R1A act: activates the PKA-R1A holoenzyme complex. PKA-R1A dissociation, Cy5-IP20 fluorescence polarization; scaled: DMSO 0%, 113 µM cGMP 100%. activation, % at 11.4 µM. actives 0.083% (n = 340,000). P00514+P68181. AID 504707;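 active = percent activation above the mean of all tested compounds plus 3 SD, cut at about 19% in these data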;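 note: higher means more PKAc released from R1A so a rise in polarization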
SR-BI DiI-HDL act: SR-BI HDL lipid transfer activation | CHO ldlA[mSR-BI] cells, DiI-HDL uptake fluorescence, 3 h; 100 = double the neutral-control signal | activation, % at 12.5 µM | actives 0.096% (n = 320,000) | AID 504775;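 active = mean replicate activation of at least 60% and every replicate at or above 60%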
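Material – SR-BI-overexpressing, LDLR-lacking CHO cells · Medium – BSA-supplemented, HEPES-buffered Ham's F12, pH 7.4 · Doses – single concentration · Times – compound with DiI-HDL co-incubation, 3 h at 37 °C · Measured by – bottom-read fluorescence, 550/595 nm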
SR-BI DiI inh: blocks mouse SR-BI lipid uptake from DiI-HDL; ldlA[mSR-BI] CHO cells, DiI-HDL uptake fluorescence, 3 h; actives 0.96% (n = 320,000); inhibition, % at 12.5 µM; Q61009; AID 488896;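 active = mean replicate inhibition of at least 70% and a set share of replicates each scoring 70 or more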
PKA-R2B activ: activators of human PKA-R2B complex; actives 0.079% (n = 340,000); P22694+P31323; AID 504700; activation, % at 11.4 µM; PKA-R2B holoenzyme dissociation, Cy5-IP20 fluorescence polarization; R2B truncated from residue 108, S112A mutant; 0% DMSO only, 100% 113 µM cGMP;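 active = activation above a cutoff set at the mean over all compounds plus 3 SD, cut at about 18% in these data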;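 note: higher means more holoenzyme dissociation and a rise in polarization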
Target sequence (P31323 whole entry, looked up, other chains not shown, the tested form may be a part): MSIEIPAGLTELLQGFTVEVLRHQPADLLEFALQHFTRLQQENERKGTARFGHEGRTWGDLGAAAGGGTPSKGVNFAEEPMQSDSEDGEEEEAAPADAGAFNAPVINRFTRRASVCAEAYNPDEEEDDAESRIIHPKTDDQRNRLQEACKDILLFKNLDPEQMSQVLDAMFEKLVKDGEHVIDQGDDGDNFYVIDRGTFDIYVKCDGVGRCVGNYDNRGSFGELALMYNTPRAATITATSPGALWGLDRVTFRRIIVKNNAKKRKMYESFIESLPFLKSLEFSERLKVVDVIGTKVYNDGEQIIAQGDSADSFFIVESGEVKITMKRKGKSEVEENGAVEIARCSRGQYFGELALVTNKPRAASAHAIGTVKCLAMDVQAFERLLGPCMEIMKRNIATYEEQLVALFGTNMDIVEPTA
Large screens that a line does not name were inactive. A selection: hits, their analogues and other compounds. The true share with any hit is near 1.4%.

CCC(=NNc1ccc([N+](=O)[O-])cc1[N+](=O)[O-])c1ccccc1	none (no result: PKA-R1A act, SR-BI DiI-HDL act, SR-BI DiI inh, PKA-R2B activ)
CC(=O)Nc1ccc(-c2ccnc3c2CC(C)(C(=O)Nc2cccc(C(C)=O)c2)O3)cc1 (centres undefined)	none (no result: PKA-R1A act, SR-BI DiI-HDL act, SR-BI DiI inh, PKA-R2B activ)
COc1ccc(Nc2nc(-c3cccc([N+](=O)[O-])c3)nc3ccccc23)cc1	SR-BI DiI inh 88
O=C(NCc1cccnc1)c1csc([C@@H]2C[C@H](O)[C@@H](CO)O2)n1	none (no result: PKA-R1A act, SR-BI DiI-HDL act, SR-BI DiI inh, PKA-R2B activ)
CCCn1c(SCC(=O)NC(C)c2ccccc2)n[nH]c1=O (centres undefined)	none
N#Cc1ccc(C(=O)NCCCSc2ccccc2)cc1	none (no result: SR-BI DiI-HDL act, SR-BI DiI inh)
CCOC(=O)c1c(NC(=O)Nc2ccccc2)sc(C)c1C	SR-BI DiI inh 85
Cc1cc(NC(=O)c2cccc(S(=O)(=O)N(C)C)c2)n(-c2ccccn2)n1	none
COc1ccc(C(=O)Nc2nc(C)c(C)s2)cc1OC	SR-BI DiI inh 79
Oc1ccccc1C1=NN(c2ccccc2)C(c2ccc(F)cc2)C1 (centres undefined)	SR-BI DiI inh 74
Cc1ccc(C(=O)Nc2ccc(C(=O)N/N=C/c3c[nH]c4ccccc34)cc2)cc1	SR-BI DiI inh 94
OC[C@@H]1CN(Cc2ccccc2)C[C@H](n2cnc3c(Nc4ccccc4)ncnc32)O1	none (no result: PKA-R1A act, SR-BI DiI-HDL act, SR-BI DiI inh, PKA-R2B activ)
C=C1CCCC2OC(CC3=CC4/C(C)=C/CC(C)CC(/C=C(\C)C(O)C5CC(O)C(O)C(CCC(O)/C=C/C(C)=C/CCC6=NCCC(C3)C64C)O5)OC(=O)CC3OC(C(O)C1)C(O)C3O)CC(O)C2O (centres undefined)	Vif imaging 118 (no result: PKA-R1A act, SR-BI DiI-HDL act, SR-BI DiI inh, PKA-R2B activ)
Cn1c(CNc2ccc(F)cc2)nc2ccccc21	none
CCC(C)c1ccc(OCc2ccc(C(=O)OC)o2)cc1 (centres undefined)	none
Cc1ccc(N2CCN(C(=S)c3ccc(N(C)C)cc3)CC2)cc1	Vif imaging 66
C[C@H](CO)N1C[C@H](C)[C@H](CN(C)S(=O)(=O)c2cccc(F)c2)Oc2ncc(-c3cccc(C(=O)N(C)C)c3)cc2C1=O	none (no result: SR-BI DiI-HDL act, SR-BI DiI inh)
NS(=O)(=O)c1ccc(NC(=O)CCCCC(=O)Nc2ccc(S(N)(=O)=O)cc2)cc1	none
CCOc1ccc(CCNC(=O)c2ccc(C)c(S(=O)(=O)N3CCOCC3)c2)cc1OCC	none
OC(CNc1ccccc1)COc1ccc(OCC(O)CNc2ccccc2)cc1 (centres undefined)	SR-BI DiI inh 74
COc1ccc(NC(=O)CN(C)C(=O)CN2C(=O)NC3(CCCC3)C2=O)cc1	none
COc1ccc(C(=O)c2c(-c3ccc(OC)cc3)oc3ccc(-c4cc(OC)c(OC)c(OC)c4)cc23)cc1	SR-BI DiI inh 73
C/C(=N\Nc1ccc([N+](=O)[O-])cc1)c1ccc(O)cc1	SR-BI DiI inh 74 (no result: PKA-R1A act, PKA-R2B activ)
Cc1ccc(-n2nnc3ccccc3c2=O)cc1C	none (no result: Vif imaging)
CC(C)CN(C(=O)c1cccc([N+](=O)[O-])c1)c1c(N)n(CC(C)C)c(=O)[nH]c1=O	Vif imaging 56 (no result: SR-BI DiI-HDL act, SR-BI DiI inh)
CC(=O)NC(C)(c1ccccc1)c1nc(-c2ccc(N(C)C)cc2)cs1 (centres undefined)	none (no result: PKA-R1A act, SR-BI DiI-HDL act, SR-BI DiI inh, PKA-R2B activ)
CN(CC(=O)Nc1c(Cl)cccc1Cl)C(=O)c1cc(S(=O)(=O)N(C)C)ccc1N1CCCC1	none
C[C@H](NC(=O)c1ccco1)C(=O)Nc1cc(S(=O)(=O)N2CCCC2)ccc1OCC(F)(F)F	none
COc1cc2c(OC(C)=O)c3c(c(-c4ccc5c(c4)OCO5)c2cc1OC)C(=O)OC3	Vif imaging 173
COc1cc(-c2cc(=O)c3c(O)c(OC)c(OC)c(O)c3o2)ccc1O	Vif imaging 62
O=C(O)c1ccccc1C(=O)Nc1cccc([N+](=O)[O-])c1	none
CC(=O)N1CCN(c2ccc(NC(=O)c3cc4ccccc4o3)cc2)CC1	none
COc1cccc(N2C(=NC(=O)CCC3CCCC3)SC3CS(=O)(=O)CC32)c1 (centres undefined)	none
COc1ccc(C(=O)Nc2c3c(nn2-c2ccc([N+](=O)[O-])cc2)CS(=O)(=O)C3)cc1	none
O=C(/C=C/[C@H]1O[C@@H](n2cnc3c(NC(=O)c4ccccc4)ncnc32)[C@H](O)[C@@H]1O)NCc1ccco1	none (no result: PKA-R1A act, SR-BI DiI-HDL act, SR-BI DiI inh, PKA-R2B activ)
COc1cc(OC)cc(C(=O)NNC(=O)c2cc3ccccc3cc2O)c1	SR-BI DiI inh 114
COCC(=O)Nc1cc(Cl)c(OC)cc1OC	none
CCn1c2ccccc2c2cc(NC(=O)c3cc(OC)c(OC)c(OC)c3)ccc21	none
Cc1[nH]n(-c2ccccc2)c(=O)c1N=Nc1ccc2c(c1)OCCO2	none
Cn1nc(C(F)(F)F)c2cc(C(=O)Nc3ccc(F)cc3)sc21	SR-BI DiI inh 76
CC1(Cc2cccc(F)c2)C(=O)Nc2ccc(S(=O)(=O)NC3CCCCC3)cc21 (centres undefined)	none (no result: PKA-R1A act, SR-BI DiI-HDL act, SR-BI DiI inh, PKA-R2B activ)
CCCCCCc1cc2cc(-c3nnc(-c4ccccc4OC)o3)c(=O)oc2cc1O	Vif imaging 70
COc1cccc(-c2ccc(C3=CC(=O)CC(C)(C)C3=O)cc2)c1OC	none (no result: Vif imaging, SR-BI DiI-HDL act, SR-BI DiI inh)
O=C(Cc1ccccc1)Nc1ccc(N2CCOCC2)cc1	Vif imaging 59
CON(C)S(=O)(=O)c1cccc(C(=O)Nc2cccc(S(=O)(=O)NC3=NCCCCC3)c2)c1	none
N#CC(C(=O)NCCc1ccccc1)c1nc2ccccc2nc1N1CCOCC1 (centres undefined)	Vif imaging 64
CC1C=CCC2C(=O)N(c3cc(Cl)ccc3O)C(=O)C12 (centres undefined)	none
O=C(N/N=C/c1cc(Cl)ccc1O)c1cccnc1	SR-BI DiI inh 70
CC(C)Oc1ccc(C(=O)Nc2ccc(N3CCCC3)cc2)cc1	SR-BI DiI inh 75
O=c1c(Cl)c(NCc2ccco2)cnn1C12CC3CC(CC(C3)C1)C2	none (no result: SR-BI DiI-HDL act, SR-BI DiI inh)
COc1cccc(COC(=O)Nc2ccccc2)c1OC	none (no result: PKA-R1A act, SR-BI DiI-HDL act, SR-BI DiI inh, PKA-R2B activ)
O=C(Nc1ccc(N2CCCCCC2)cc1)c1cccc(S(=O)(=O)N2CCOCC2)c1	SR-BI DiI inh 71
Cc1ccc(/C=C2/CNC/C(=C/c3ccc(C)cc3)C2=O)cc1	Vif imaging 120
COc1ccc2[nH]c(=O)c(CN(C(C)=O)c3ccc(C)cc3C)cc2c1	none
COc1cc(/C=C/C(=O)c2ccc3c(c2)OCO3)cc(OC)c1OC	none
CCn1c2ccccc2c2cc(NC(=O)c3cc(OC)cc(OC)c3)ccc21	SR-BI DiI inh 77
COc1ccc(-c2csc(Nc3ccccc3)n2)cc1	SR-BI DiI inh 73
COc1ccc(-c2oc3ccc(-c4ccc(OC)nc4)cc3c2C#CC2(O)CCCCC2)cc1	SR-BI DiI inh 85
COc1cc(C(=O)Oc2cc(C)cc(C)c2)cc(OC)c1OC	SR-BI DiI inh 77
COc1ccc(C)cc1NC(=O)C1CCN(C(=O)c2ccco2)CC1	Vif imaging 54 (no result: SR-BI DiI-HDL act, SR-BI DiI inh)
Cc1ccc(C(=O)Nc2cccc(S(=O)(=O)N3CCOCC3)c2)cc1[N+](=O)[O-]	SR-BI DiI inh 77
CCN1CCN(c2cc(=O)n(-c3cc(Cl)ccc3C)c(=O)[nH]2)CC1	Vif imaging 58
COc1ccc(NC(=O)[C@@H](NC(N)=O)C(C)C)cc1Cl	none
Oc1ccc(C[C@H]2CNC(=S)N2CC2CCCN2C[C@H](Cc2ccccc2)N2C[C@H](Cc3ccc(O)cc3)N(CC3CCCCCC3)C2=S)cc1 (some centres undefined)	SR-BI DiI-HDL act 86
Cc1ccc(-c2cc(-c3ccc(F)cc3)n[nH]2)c(O)c1	none
N#Cc1nc(COc2ccc(Cl)cc2Cl)oc1N1CCN(c2ccccc2)CC1	SR-BI DiI-HDL act 118

Screens as filed in PubChem BioAssay.
